CFTR F508del cor: CFTR F508del correction in bronchial cells | CFBE cells, YFP halide quenching; stimulated with forskolin plus potentiator P3; % fluorescence drop versus neutral controls | 350,000 compounds, 0.36% hits | activity (quench increase), % at 7.58 µM;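 active = mean added fluorescence quench of at least 8% versus neutral control, with both replicates also reaching 8%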;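 note: cells transiently co-express mutant CFTR-F508del with the halide-sensitive YFP; corrector assay measuring rescue of mutant channel to the surface after 24 h compound exposure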
E-sel inducer: E-selectin induction on HUVECs; P16581; HUVEC E-selectin immunofluorescence imaging; normalized: neutral wells 0, TNF-alpha wells 100; activation, % at 7.58 µM; 260,000 compounds, 0.37% hits;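 active = mean E-selectin-positive cell signal at least 10% of the positive control, reached in at least 60% of replicates, without over 20% cell loss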
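System: HUVEC / Compound: single concentration / Signal: immunofluorescence imaging / Read-out: percent E-selectin-positive cells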
HIV Env fusion: blocks HIV Env-driven cell-cell fusion | 360,000 compounds, 1.1% hits | inhibition, % at 12.3 µM | HeLa-JRFL Env/CEM21 cell fusion, luciferase;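 active = mean replicate inhibition score of at least 50 and every replicate individually at or above 50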;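 note: 0% = plate neutral controls and 100% = maraviroc near 300 nM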
FGF22 binding: shifts melting point of recombinant human FGF22; AID 651658; Q9HCT0; recombinant FGF22 thermal shift, SYPRO orange fluorescence; percent of sucrose octasulfate shift, DMSO zero; activity (Tm shift, normalised), % at 9.99 µM; 340,000 compounds, 1.5% hits;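 active = mean Tm shift, scaled 0 neutral to 100 positive control, at about 1.3% or above, every replicate too, limit read from the data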
Target sequence (Q9HCT0 whole entry, looked up): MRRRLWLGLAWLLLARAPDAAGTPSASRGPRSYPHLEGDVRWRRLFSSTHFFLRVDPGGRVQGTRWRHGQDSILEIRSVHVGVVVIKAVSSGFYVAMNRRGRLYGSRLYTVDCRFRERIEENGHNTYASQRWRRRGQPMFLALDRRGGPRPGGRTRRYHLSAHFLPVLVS
S100A4 MyoIIA: blocks human S100A4 binding to myosin IIA peptide; inhibition, % at 10.7 µM; P26447; AID 652163; 360,000 compounds, 0.14% hits; S100A4/TAMRA-MyoIIA peptide fluorescence polarization;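 active = mean inhibition of at least 70% across replicates, with every replicate also reaching that level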
Target sequence (P26447 whole entry, looked up): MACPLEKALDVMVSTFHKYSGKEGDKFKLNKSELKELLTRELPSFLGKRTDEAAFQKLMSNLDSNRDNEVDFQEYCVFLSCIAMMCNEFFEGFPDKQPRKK
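Compound dosing: one dose per compound; test system: human S100A4 monomer with TAMRA-labelled myosin IIA peptide; probe or stimulus: TAMRA-labelled myosin IIA heavy-chain peptide probe, 5 nM; medium: HEPES buffer with Ca2+, pH 7.2; schedule: 5 min incubation before reading; benchmarks: neutral control DMSO, positive control TFP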
Active calls of the source: *; [ ] = another dose, or the depositor's remark. The list is not random: actives were taken first. Their share in the collection is about 2.7%.

Results for O=C(NCCCN1CCOCC1)c1cc(-c2ccc(F)cc2)on1 ?
HIV Env fusion: -149.9

What do the screens show for `O=C(c1ccc(F)cc1)N1CC(=O)N2[C@H](CO)[C@@H](c3ccc(C#CC4CCCCC4)cc3)[C@H]2C1`?
CFTR F508del cor: 1.5; E-sel inducer: -0.7; S100A4 MyoIIA: 3.9

Results for C[C@@H]1CN([C@H](C)CO)C(=O)c2cccc(NS(=O)(=O)c3cn(C)cn3)c2O[C@H]1CN(C)Cc1ccncc1 ?
CFTR F508del cor: 0.2; E-sel inducer: 2.1; FGF22 binding: 0.0; S100A4 MyoIIA: 21.1

How did CO[C@@H](CN(C)Cc1ccc(-c2ccccn2)cc1)[C@@H](C)CN(C(=O)Nc1ccc(F)cc1)[C@H](C)CO do in these assays?
CFTR F508del cor: -2.7; E-sel inducer: -0.1; FGF22 binding: 0.3; S100A4 MyoIIA: 6.8

What do the screens show for `Cc1ccc(SCc2nc(N)nc(Nc3ccccc3C)n2)c(C)c1`?
CFTR F508del cor: 0.9; HIV Env fusion: 5.2; FGF22 binding: 43.2*; S100A4 MyoIIA: 10.7

How did COc1ccccc1CNC(=O)Nc1nc(C(N)Cc2ccc(Cl)cc2)cs1 (configuration not stated) do in these assays?
CFTR F508del cor: 8.3*; E-sel inducer: -0.1; HIV Env fusion: 8.2; FGF22 binding: 0.1; S100A4 MyoIIA: -2.3

What do the screens show for `c1ccc(N=C2SCCCS2)cc1`?
CFTR F508del cor: -4.4; E-sel inducer: -0.1; HIV Env fusion: -9.3; FGF22 binding: 43.1*; S100A4 MyoIIA: 3.5

Results for Cc1cc(C)c2c(c1)N[C@H](c1cccs1)[C@@H]1CCO[C@H]21 ?
CFTR F508del cor: -0.6; E-sel inducer: 1.8; HIV Env fusion: -1.6; FGF22 binding: -0.2; S100A4 MyoIIA: 0.5

How did Cc1cc(=O)[nH]c2ccc(Cl)cc12 do in these assays?
HIV Env fusion: -64.8

How did CCOC(=O)c1c(C)[nH]c(C)c1C(=O)COC(=O)c1cc(OC)cc(OC)c1 do in these assays?
CFTR F508del cor: -0.5; E-sel inducer: -0.5; HIV Env fusion: -6.6; FGF22 binding: 58.8*; S100A4 MyoIIA: 1.9

How did Cc1cc(C)nc(N2CCCC(C(=O)NCc3ccccc3)C2)n1 (configuration not stated) do in these assays?
HIV Env fusion: -148.7

How did C[C@H](O)C#Cc1ccc2c(c1)O[C@H](CN(C)C(=O)CN(C)C)[C@H](C)CN([C@@H](C)CO)S2(=O)=O do in these assays?
CFTR F508del cor: 3.2; E-sel inducer: -0.2; HIV Env fusion: -15.9[16.7 µM]; FGF22 binding: -0.1; S100A4 MyoIIA: 7.7

What do the screens show for `COC(=O)[C@@]1(Cc2ccccc2)N=C(c2ccc(OCCCO)cc2)O[C@H]1c1ccccc1`?
CFTR F508del cor: -1.8; HIV Env fusion: 26.4[16.7 µM]; FGF22 binding: 0.2; S100A4 MyoIIA: 5.6

How did CCCNC(=O)N1C[C@@H](C)[C@@H](OC)CN(C)C(=O)c2cc(NC(=O)CC)ccc2OC[C@@H]1C do in these assays?
CFTR F508del cor: -2.1; E-sel inducer: -0.1; FGF22 binding: -0.1; S100A4 MyoIIA: 0.9

How did O=c1c2cc(-c3ccccc3)sc2nc2n1CCC2 do in these assays?
CFTR F508del cor: 0.5; HIV Env fusion: -142.8; FGF22 binding: 44.1*; S100A4 MyoIIA: 1.5

Results for Cn1ccs/c1=N\C(=O)Nc1cccc(Cl)c1 ?
CFTR F508del cor: -1.0; HIV Env fusion: -106.0; FGF22 binding: 42.9*; S100A4 MyoIIA: -5.3

Results for COc1ccc(NC(=O)c2ccc(NC(=O)c3nc4nccc(C)n4n3)cc2)cc1 ?
CFTR F508del cor: 26.9*; E-sel inducer: -0.2; HIV Env fusion: -3.4; FGF22 binding: 0.6; S100A4 MyoIIA: 2.9

What do the screens show for `O=C(COC(=O)c1cn(-c2ccccc2)nc1-c1ccc(F)cc1)Nc1ncc(Cl)cc1Cl`?
CFTR F508del cor: -3.5; HIV Env fusion: -11.1; FGF22 binding: 43.8*; S100A4 MyoIIA: -9.2

What do the screens show for `C[C@H]1CN([C@@H](C)CO)C(=O)Cc2cc(NS(C)(=O)=O)ccc2O[C@H]1CN(C)Cc1ccccc1`?
CFTR F508del cor: -2.7; E-sel inducer: 0.2; HIV Env fusion: 4.8[16.7 µM]; FGF22 binding: -0.1; S100A4 MyoIIA: 3.4

What do the screens show for `COc1ccc(OCC(=O)NNc2c3ccccc3nc3ccccc23)cc1`?
HIV Env fusion: 58.9*

Results for CCn1c(COc2ccc(C)cc2)nnc1SCC(=O)Nc1cc(OC)ccc1OC ?
HIV Env fusion: 58.0*

What do the screens show for `CN(C)C(=O)COc1ccc2ccc(=O)oc2c1`?
HIV Env fusion: -62.8

Results for C[C@H](CO)N1C[C@H](C)[C@H](CN(C)C(=O)Nc2ccccc2)Oc2c(NC(=O)Nc3cccc4ccccc34)cccc2C1=O ?
CFTR F508del cor: -0.2; E-sel inducer: 0.3; HIV Env fusion: -0.3[16.7 µM]; FGF22 binding: -0.2; S100A4 MyoIIA: 3.3

Results for O=C(C[C@H]1C[C@@H]2c3cc(NC(=O)c4ccc5c(c4)OCO5)ccc3O[C@@H]2[C@H](CO)O1)NC1CCCCC1 ?
CFTR F508del cor: -0.4; E-sel inducer: 0.4; HIV Env fusion: inconclusive; FGF22 binding: -0.5; S100A4 MyoIIA: -1.0

Results for COCC#Cc1ccc2c(c1)O[C@H](CN(C)C(=O)C1CCC1)[C@@H](C)CN([C@H](C)CO)S2(=O)=O ?
CFTR F508del cor: 0.4; E-sel inducer: 0.9; HIV Env fusion: -155.6[16.7 µM]; FGF22 binding: -0.1; S100A4 MyoIIA: -0.9

What do the screens show for `CCOc1ccc(/C=C2\SC(=S)NC2=O)cc1OC`?
CFTR F508del cor: -0.4; HIV Env fusion: 1.5; FGF22 binding: 0.2; S100A4 MyoIIA: 5.2

How did COc1ccc(CN(C)C[C@H]2OCCCC[C@@H](C)Oc3ccc(NC(=O)Nc4ccc(C(F)(F)F)cc4)cc3C(=O)N([C@H](C)CO)C[C@H]2C)cc1 do in these assays?
CFTR F508del cor: 7.7; HIV Env fusion: 6.4[16.7 µM]; FGF22 binding: 0.1; S100A4 MyoIIA: -5.9

High-throughput results deposited in PubChem BioAssay by Broad Institute.
